In general, IC50 refers to the point on the concentration scale where inhibition reaches its midpoint.

The structures appear in SMILES notation. Where two headings read alike, the source gives them in different places.

Assay [1] relates to TNF-α levels in the plasma. Put plainly: Measurement of TNF-α production in plasma of LPS-treated SD rats. Conditions: LPS 5 mg/Kg i.p., blood 2 h after LPS; for TNF-α plasma level: LPS group 1623 pg/mL. The assay is classed as in vivo, female Sprague Dawley rats. The gist of the method:
(§1)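 Female Sprague Dawley rats, 200-250 g, n = 5 per group. Oral doses are given at 12 h intervals: test compound at 20 and 40 mg/Kg, vehicle 10 % Tween 80, or dexamethasone 5 mg/Kg as positive control. LPS 5 mg/Kg is given i.p. 2 h after the final dose. Blood is taken 2 h (TNF-α) or 6 h (IL-1ß) after LPS. Plasma is assayed by rat sandwich ELISA. Mean ± SD, one-way ANOVA with Dunnett's test.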

The test system of assay [2] is IL-1ß levels in the plasma. Put plainly: Measurement of IL-1ß production in plasma of LPS-treated SD rats. Type of assay: in vivo, female Sprague Dawley rats. Conditions: LPS 5 mg/Kg i.p., blood 6 h after LPS; for IL-1ß plasma level: LPS group 912 pg/mL. In a few lines:
as §1

For assay [3], the system named is TNF-α production in LPS stimulated RAW 264.7 cells. In words: TNF-α assay. Conditions: Mus musculus, RAW264.7, 6 h, read-out: IC50 for inhibition of TNF-α RAW 264.7. The assay is classed as cell-based.
Assay [4] deals with TNF-α production in LPS stimulated J774A.1 cells. Put plainly: TNF-α assay. Type of assay: cell-based. Conditions: Mus musculus, J774.A1, 6 h, read-out: IC50 for inhibition of TNF-α J774A.1. The gist of the method:
(§2)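 Cells cultured in DMEM with heat-inactivated 10 % FBS, penicillin and streptomycin at 37 °C, 5 % CO2. Test compound in DMSO/water is added at several concentrations for 1 h, then LPS (E. coli 026:B6) 1 µg/mL is added. Incubation runs 6 h for TNF-α and 12 h for IL-1ß. Supernatant cytokine is measured by mouse sandwich ELISA at 450 nm, with curcumin and dexamethasone as standards. Triplicates.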

Assay [5] has as its system IL-1ß production in LPS stimulated RAW 264.7 cells. Put plainly: IL-1ß assay. The assay is classed as cell-based. Conditions: Mus musculus, RAW264.7, 12 h, read-out: IC50 for inhibition of IL-1β RAW 264.7. The gist of the method:
as §2

Assay [6] relates to IL-1ß production in LPS stimulated J774A.1 cells. In words: IL-1ß assay. Type of assay: cell-based. Conditions: Mus musculus, J774.A1, 12 h, read-out: IC50 for inhibition of IL-1β J774A.1.
Assay [7] concerns NO release in LPS stimulated RAW 264.7 cells. Put plainly: NO inhibitory assay. Type of assay: cell-based. Conditions: Mus musculus. In a few lines: (§3)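 Cells are kept in DMEM with 10 % heat-inactivated FBS and antibiotics under 5 % CO2 at 37 °C. They are pretreated 1 h with varied concentrations of test compound (DMSO/water), then stimulated with 1 µg/mL LPS (E. coli 026:B6) for 24 h at 37 °C. Supernatant is mixed 1:1 with modified Griess reagent for 30 min and read at 540 nm. Curcumin and L-NAME serve as standards. Triplicates.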

Assay [8] has as its system NO release in LPS stimulated J774A.1 cells. Put plainly: NO inhibitory assay. Conditions: Mus musculus, J774.A1, 24 h, read-out: IC50 for NO inhibition J774A.1. Type of assay: cell-based. The gist of the method:
as §3

Where [9] appears, read: RAW264.7, 24 h, read-out: IC50 for NO inhibition RAW 264.7.
Setting [10] is: RAW264.7, read-out: IC50 for NO inhibition, range over both cells.

Turning to `C[C@@H]1C[C@H]2[C@@H]3CCC4=CC(=O)C=C[C@]4(C)[C@@]3(F)[C@@H](O)C[C@]2(C)[C@@]1(O)C(=O)CO` [Dexamethasone, reference compound], in assay [1] (5 mg/kg p.o.), the “reduction of TNF-α production” value worked out at 75.8% and the TNF-α plasma level is 394 pg/mL. In assay [2] (5 mg/kg p.o.), the “reduction of IL-1ß production” value turned out to be 63.0% and the IL-1ß plasma level was determined as 338 pg/mL.

For the compound `CCOC(=O)c1cc(O)c(O)c(O)c1` [compound 3, ethyl gallate], the IC50 in assay [3] was 17.3 ± 4.61 µM; in assay [4] it was 23.4 ± 2.67 µM; in assay [5] it was 36.9 ± 3.35 µM; in assay [6], 39.5 ± 2.86 µM.

Consider `CC(/C=C/C=C(\C)C(=O)O)=C\C=C\C=C(C)\C=C\C=C(/C)C(=O)O` [compound 4, crocetin], for which the IC50 is 23.4 ± 2.62 µM in assay [7] (setting [9]); 23.4 to 25.6 µM in assay [7] (setting [10]); 25.6 ± 2.47 µM in assay [8]; 20.4 ± 2.48 µM in assay [3]; 22.2 ± 3.83 µM in assay [4]; 35.4 ± 2.34 µM in assay [5]. Further, the IC50 in assay [6] came to 41.1 ± 1.69 µM. Besides, the “reduction of TNF-α production” value in assay [1] (40 mg/kg p.o.) is on record as 43.6%. This compound came in with a TNF-α plasma level in assay [1] (40 mg/kg p.o.) of 914 pg/mL. Further, in assay [2] (40 mg/kg p.o.), the “reduction of IL-1ß” value is 39.8%. Moreover, in assay [2] (40 mg/kg p.o.), the IL-1ß plasma level amounted to 549 pg/mL.

For the compound `O=C(O)/C=C/c1ccc(O)c(O)c1` [compound 7, Caffeic acid], the IC50 was 19.2 ± 4.97 µM in assay [7] (setting [9]); 78 ± 3.94 µM in assay [8]; 45 ± 1.93 µM in assay [3]; 49.6 ± 1.33 µM in assay [4]; 59.3 ± 2.94 µM in assay [5]; 62.3 ± 2.94 µM in assay [6].

Take `O=C(O)c1cc(O)c(O)c(O)c1` [compound 10, gallic acid]: the IC50 in assay [3] was 23.8 ± 2.14 µM; in assay [4], 29.3 ± 3.12 µM; in assay [5] it was 42.1 ± 3.62 µM; in assay [6], 47.6 ± 1.67 µM.

Take `CC/C=C\C[C@H]1C(=O)CC[C@@H]1CC(=O)O` [compound 11, jasmonic acid]: the IC50 in assay [7] (setting [9]) is 29.4 ± 1.65 µM; in assay [7] (setting [10]) it was 21.3 to 29.4 µM; in assay [8], 21.3 ± 1.35 µM; in assay [3], 39.4 ± 2.85 µM; in assay [4], 41.4 ± 1.67 µM; in assay [5], 57.9 ± 0.61 µM. Besides, the IC50 in assay [6] turned out to be 59.2 ± 2.25 µM. Moreover, the “reduction of TNF-α production” value in assay [1] (40 mg/kg p.o.) turned out to be 48.9%. This compound also yielded a TNF-α plasma level in assay [1] (40 mg/kg p.o.) of 830 pg/mL. Also, the “reduction of IL-1ß” value in assay [2] (40 mg/kg p.o.) turned out to be 54.2%. In assay [2] (40 mg/kg p.o.), this compound gave an IL-1ß plasma level of 418 pg/mL.

For the compound `N[C@@H](Cn1ccc(=O)c(O)c1)C(=O)O` [compound 12, L-mimosine], the IC50 is 19.2 ± 1.53 µM in assay [7] (setting [9]); 19.2 to 21.2 µM in assay [7] (setting [10]); 21.2 ± 1.36 µM in assay [8]; 25.2 ± 2.48 µM in assay [3]; 64.2 ± 2.53 µM in assay [5]; 65.8 ± 1.86 µM in assay [6]. Moreover, in assay [1] (40 mg/kg p.o.), the “reduction of TNF-α production” value came out at 60.7%. The compound further came in with a TNF-α plasma level in assay [1] (40 mg/kg p.o.) of 639 pg/mL. Besides, the “reduction of IL-1ß” value in assay [2] (40 mg/kg p.o.) turned out to be 16.3%. This compound also displayed an IL-1ß plasma level in assay [2] (40 mg/kg p.o.) of 763 pg/mL.

Consider `CC(/C=C/C=C(\C)C(=O)O[C@@H]1O[C@H](CO[C@@H]2O[C@H](CO)[C@@H](O)[C@H](O)[C@H]2O)[C@@H](O)[C@H](O)[C@H]1O)=C\C=C\C=C(C)\C=C\C=C(/C)C(=O)O[C@@H]1O[C@H](CO[C@@H]2O[C@H](CO)[C@@H](O)[C@H](O)[C@H]2O)[C@@H](O)[C@H](O)[C@H]1O` [compound 14, crocin], for which the IC50 in assay [7] (setting [9]) was 27.2 ± 4.51 µM; in assay [7] (setting [10]), 27.2 to 31.5 µM; in assay [8] it was 31.5 ± 1.25 µM; in assay [3] it was 22.4 ± 1.08 µM; in assay [4] it was 25.2 ± 2.56 µM; in assay [5] it was 29.2 ± 3.69 µM. Moreover, in assay [6], the IC50 worked out at 31.2 ± 2.64 µM. Besides, the “reduction of TNF-α production” value in assay [1] (40 mg/kg p.o.) came out at 48.4%. Besides, in assay [1] (40 mg/kg p.o.), the TNF-α plasma level is given as 836 pg/mL. The “reduction of IL-1ß” value in assay [2] (40 mg/kg p.o.) was found to be 50.2%. The IL-1ß plasma level in assay [2] (40 mg/kg p.o.) is given as 456 pg/mL.
